Assay [1] addresses Protein-S-isoprenylcysteine O-methyltransferase (Rattus norvegicus) (UniProt Q9WVM4). In words: In vitro inhibition of Prenylated protein methyltransferase of rat brain cerebellar synaptosomes was assessed from the amount of [3H]-methyl esters formed in 15 min. The format is subcellular. In outline:
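Compounds at 150 μM final were tested as methyl acceptors. Enzyme source was rat brain cerebellar synaptosomes (100 μg protein) with 25 μM [methyl-3H]AdoMet ([…]) as methyl donor. Read-out was [3H]methyl esters formed in 15 min, in quadruplicate, ±SEM. Detection limit about 3 pmol.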

For assay [2], the target named is Protein-S-isoprenylcysteine O-methyltransferase (Rattus norvegicus, UniProt Q9WVM4). Description: Ability to inhibit prenylated protein methyltransferase (PPMTase) in cell free systems. The procedure, abridged: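 PPMTase source: rat cerebellum synaptosomal membranes (100 μg protein). Substrate 50 μM AFC with 25 μM [methyl-3H]AdoMet, 37 °C for 15 min, with and without a range of inhibitor concentrations, run in duplicate. Activity with drug is expressed as percent of activity without drug, and Ki is derived from the inhibition curves.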
Protein-S-isoprenylcysteine O-methyltransferase, sequence (Q9WVM4 whole entry): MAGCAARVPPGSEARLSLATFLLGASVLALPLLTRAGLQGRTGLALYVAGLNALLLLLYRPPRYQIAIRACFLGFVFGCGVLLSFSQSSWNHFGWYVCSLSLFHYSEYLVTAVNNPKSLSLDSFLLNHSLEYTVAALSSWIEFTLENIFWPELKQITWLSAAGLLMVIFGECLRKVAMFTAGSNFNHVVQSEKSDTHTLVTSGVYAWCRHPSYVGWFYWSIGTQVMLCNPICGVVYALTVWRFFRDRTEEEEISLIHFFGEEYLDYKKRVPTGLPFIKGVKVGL

Assay [3] deals with EJ. In words: Effective concentration required for 50% inhibition of growth of human Ha-ras-transformed rat 1 (EJ)cells. The format is functional, cell-based. In outline: (§1)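 Ha-ras-transformed Rat1 (EJ) cells grown in DMEM/10% FCS with compound in 0.1% DMSO (vehicle controls 0.1% DMSO), 7-day cultures. Cell number by direct counting gives dose–response curves, and EC50 is the concentration giving 50% growth inhibition. Means of three to five determinations ±SD.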

The test system of assay [4] is EJ. Description: The highest nontoxic concentration for human Ha-ras-transformed rat 1 (EJ) cells was determined by MTT staining method. The format is functional. In outline:
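EJ (Ha-ras-transformed Rat1) cultures treated with compound were stained with MTT to detect live cells, with trypan blue also used to detect dead cells. The value reported is the highest concentration without toxicity.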
(In general: Tetrazolium dyes change colour on reduction, which living cells bring about.)

The test system of assay [5] is EJ. Description: Effective concentration required for 50% inhibition of growth of human Ha-ras-transformed rat 1 (EJ)cells; not active at 200 uM. Format: functional, cell-based. The procedure, abridged:
as §1

Protein-S-isoprenylcysteine O-methyltransferase (Rattus norvegicus), sequence (Q9WVM4 whole entry): as above

In turn, `CC(C)=CCC/C(C)=C/CC/C(C)=C/CSc1ccccc1C(=O)O` [SALIRASIB] showed an Amount formed in assay [1] of 0.76 pmol. Besides, in assay [2], the Ki (as a rule, a dissociation constant, usually derived from enzyme kinetics or from competition with a known ligand) was 2.8 µM. In the assay on EJ [3], the response was half-maximal at 7.5 µM (EC50). The same compound displayed a Cytotoxic endpoint in the assay on EJ [4] of 200 µM.

Take `CC(C)=CCC/C(C)=C/CC/C(C)=C/CSc1ncccc1C(=O)O`: the Amount formed in assay [1] was 0.73 pmol. Also, in assay [2], the affinity corresponds to a Ki of 14.9 µM. For the same compound, the response in the assay with EJ [3] was half-maximal at 126 µM (EC50). In the assay on EJ [4], this compound displayed a Cytotoxic endpoint of 200 µM.

`CC(C)=CCC/C(C)=C/CC/C(C)=C/CNc1ccc(Cl)c(C(=O)O)c1` gave an Amount formed in assay [1] of 0.37 pmol. The compound further had a Ki in assay [2] of 8 µM. A half-maximal effect in the assay on EJ [3] (EC50) was put at 30.8 µM. For the same compound, the Cytotoxic endpoint in the assay on EJ [4] came out at 200 µM.

In assay [1], `CCC(=O)SC/C=C(\C)CC/C=C(\C)CCC=C(C)C` yielded an Amount formed of 26.3 pmol.

The compound `CC(=O)N(C/C=C(\C)CC/C=C(\C)CCC=C(C)C)C(CS)C(=O)O` (stereo not drawn) returned an Amount formed in assay [1] of 52.5 pmol.

Compound `CC(C)=CCC/C(C)=C/CC/C(C)=C/CSc1ccc(N)cc1C(=O)O` gave an Amount formed in assay [1] of 0.89 pmol. Also, in assay [2], the affinity corresponds to a Ki of 72.8 µM. Also, the EC50 (usually the concentration that produces a half-maximal response) with EJ [5] is on record as “Not Active”. Moreover, in the assay on EJ [4], the Cytotoxic endpoint was found to be 25 µM.

Source of the values: ChEMBL document CHEMBL1128294, “Farnesyl derivatives of rigid carboxylic acids-inhibitors of ras-dependent cell growth” (J Med Chem, 1995).
